In general, T/C refers to the ratio of treated to control.

The source of these data is ChEMBL document CHEMBL1124035, “1-Amino-substituted 4-methyl-5H-pyrido[4,3-b]indoles (gamma-carbolines) as tricyclic analogues of ellipticines: a new class of antineoplastic agents” (1988).

Structures are written as SMILES.

Experiment [1] concerns Mus musculus. The experiment in a line: Median survival day in P388 cell line when a dose of 50 mg/kg administered intravenously to mice. Format: functional. The settings on record: route intravenous. In outline: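 P388 leukaemia in CDF1 hybrid mice, 10 per group. At D0, 10^6 viable cells were inoculated ip, followed by a single iv dose on D1. Weight change, median survival day, T/C (treated/control median survival × 100) and survivors at D30 were recorded.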

The subject of experiment [2] is Mus musculus. In words: Median survival day of P388 leukemia infected mice, when a dose of 10 mg/kg administered intraperitoneally. The settings on record: route intraperitoneal. Format: functional. In outline:
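P388 leukaemia in CDF1 hybrid mice, 10 per group. At D0, 10^6 viable cells were inoculated ip, followed by a single ip dose of drug in distilled water on D1. Weight change, median survival day, T/C (treated/control median survival × 100) and survivors at D30 were recorded. Controls were 20 mice.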

The test system of experiment [3] is Mus musculus. In words: Survivors at day 60 when a dose of 5 mg/kg to B16 melanoma infected when tested in 10 mice. The experiment is classed as functional.
The test system of experiment [4] is Mus musculus. In words: Weight change in g at a dose of 50 mg/kg intravenous administration to P388 leukemia model. Format: functional. In a few lines:
(§1)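 Mice (10 per group) were inoculated ip at D0 with 10^6 P388 leukemia cells and given a single iv dose at D1. Read-outs were weight change (g), median survival day, T/C % versus controls and survivors at D30.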

The subject of experiment [5] is Mus musculus. The experiment in a line: Antitumor activity against P388 cells at a dose of 50 mg/kg administered intravenously to mice. The experiment is classed as functional. The settings on record: route intravenous. In outline: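 P388 (10^6 cells) or L1210 (10^5 cells) leukemia was inoculated ip in mice at D0, followed by a single iv drug treatment on D1. Weight change was recorded. T/C % = median survival day of treated / controls × 100; survivors noted at D30; 10-15 mice per group.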

Experiment [6] concerns Mus musculus. The experiment in a line: Antitumor activity against P388 cells at a dose of 10 mg/kg administered intraperitoneally to mice. Format: functional. The settings on record: route intraperitoneal.
Experiment [7] concerns Mus musculus. The experiment in a line: Weight change in g when a dose of 10 mg/kg administered intraperitoneally to P388 leukemia infected mice. The experiment is classed as functional. The settings on record: route intraperitoneal. In outline:
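P388 model with a single ip dose. Mice (10 per group) were inoculated ip at D0 with 10^6 P388 cells and given one ip drug dose at D1. Body-weight change (g), median survival day, T/C and survivors at D30 were recorded.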

The subject of experiment [8] is Mus musculus. In words: Survivors at day D38 when a dose of 50 mg/kg administered intravenously to C38 adenocarcinoma mice model on D1 when tested in 10 mice. The settings on record: route intravenous. Format: functional. In outline:
(§2)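 Hybrid BDF1 mice, 10 per test, were implanted sc with a standard 3-mm³ fragment of C38 colon adenocarcinoma. Drug was given iv either on D1 alone or on D2 and D9. Animals were followed per NCI (Geran) protocol.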

Experiment [9] deals with Mus musculus. In words: Weight change in g when a dose of 10 mg/kg administered intraperitoneally to B16 melanoma infected mice. Format: functional. The settings on record: route intraperitoneal. In a few lines: (§3)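 Hybrid BDF1 mice were inoculated ip at D0 with 0.5 mL of B16 melanoma homogenate (1 g tumor in 10 mL physiological serum). Drug was given ip daily on days 1-9, with cis-platinum 0.5 mg/kg as positive control on the same schedule.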

The subject of experiment [10] is Mus musculus. The experiment in a line: Survivors at day 60 when a dose of 2.5 mg/kg to B16 melanoma infected mice; 0/10.
The test system of experiment [11] is Mus musculus. The experiment in a line: Survivors at day D32 when a dose of 50 mg/kg administered intravenously to C38 adenocarcinoma mice models; 10/10. The settings on record: route intravenous. Format: functional. In a few lines: as §2
The test system of experiment [12] is Mus musculus. In words: Survivors at day D30 when a dose of 40 mg/kg administered intravenously to L1210 leukemia mice model; 0/10. The settings on record: route intravenous. Format: functional.
For experiment [13], the system named is Mus musculus. In words: Median survival day in L1210 leukemia mice model when a dose of 20 mg/kg administered intravenously. The experiment is classed as functional. The settings on record: route intravenous. In outline:
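L1210 leukaemia in CDF1 hybrid male or female mice, 10 per group. At D0, 10^5 viable cells were inoculated ip, followed by a single iv dose on D1. Median survival day was recorded, and T/C was calculated as treated/control median survival × 100.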

Experiment [14] deals with Mus musculus. The experiment in a line: Median survival day of B16 melanoma infected mice when a dose of 2.5 mg/kg administered intraperitoneally. Format: functional. The settings on record: route intraperitoneal. In outline:
(§4)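 B16 melanoma in hybrid BD F1 mice. At D0 each mouse was inoculated ip with 0.5 mL of homogenate made from 1 g of tumour in 10 mL of physiological serum. Compounds were given ip daily at the stated doses for 9 days (D1-9), with cis-platinum 0.5 mg/kg under the same schedule as positive control.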

The subject of experiment [15] is Mus musculus. The experiment in a line: Antitumor activity against C38 adenocarcinoma cells at a dose of 100 mg/kg administered intravenously on D1 to mice; tumor volume at D38 (T/C). The settings on record: route intravenous.
Experiment [16] relates to Mus musculus. The experiment in a line: Weight change in g when a dose of 40 mg/kg administered intraperitoneally to P388 leukemia model. The settings on record: route intraperitoneal.
Experiment [17] relates to Mus musculus. In words: In vivo toxicity test on P388 cells at a dose of 50 mg/kg administered intravenously to P388 leukemia mice model. The experiment is classed as functional. The settings on record: route intravenous. In outline:
as §1

Experiment [18] concerns Mus musculus. The experiment in a line: Survivors at day 60 when a dose of 1.25 mg/kg to B16 melanoma infected mice; 0/10.
Experiment [19] has as its system Mus musculus. In words: Survivors at day 60 when a dose of 20 mg/kg to B16 melanoma infected mice; 5/10. The experiment is classed as functional.
In experiment [20] the test system is Mus musculus. The experiment in a line: Median survival day in B16 melanoma cell line when a dose of 30 mg/kg administered intraperitoneally to mice. Format: functional. The settings on record: route intraperitoneal. In outline:
as §4

Experiment [21] has as its system Mus musculus. In words: Survivors at day 60 when a dose of 5 mg/kg to B16 melanoma infected mice; 0/10. The experiment is classed as functional.
Experiment [22] concerns Mus musculus. The experiment in a line: Antitumor activity against B16 melanoma cells at a dose of 30 mg/kg administered intraperitoneally to mice. Format: functional. The settings on record: route intraperitoneal. In outline:
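Hybrid BD F1 mice were inoculated ip at D0 with 0.5 mL of B16 melanoma homogenate (1 g tumor in 10 mL physiological serum). Drugs were given ip daily D1-9. Cisplatin 0.5 mg/kg was the positive control under the same schedule.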

Experiment [23] deals with Mus musculus. In words: Median survival day in B16 melanoma cell line when a dose of 5 mg/kg administered intraperitoneally to mice. The experiment is classed as functional. The settings on record: route intraperitoneal. In a few lines:
as §4

The test system of experiment [24] is Mus musculus. In words: Antitumor activity against P388 cells at a dose of 40 mg/kg administered intraperitoneally P388 Leukemia model. The experiment is classed as functional. The settings on record: route intraperitoneal. In a few lines:
(§5)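 Mice were inoculated ip with 10^6 P388 leukemia cells at D0, then given a single ip drug dose on D1. Weight change was recorded. T/C % = median survival day of treated / controls × 100; survivors counted at D30; 10 mice per dose group, 20 controls.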

Experiment [25] deals with Mus musculus. In words: Weight change in g when a dose of 80 mg/kg administered intraperitoneally to P388 leukemia model. The settings on record: route intraperitoneal.
The test system of experiment [26] is Mus musculus. The experiment in a line: Weight change in g when a dose of 20 mg/kg administered intraperitoneally in B-16 melanoma infected mice. Format: functional. The settings on record: route intraperitoneal. In a few lines: as §3
The test system of experiment [27] is Mus musculus. In words: Weight change in g when a dose of 5 mg/kg administered intraperitoneally in B-16 melanoma infected mice. The experiment is classed as functional. The settings on record: route intraperitoneal. In outline: as §3
The test system of experiment [28] is Mus musculus. The experiment in a line: Survivors at day 30 when a dose of 20 mg/kg to P388 leukemia model; 0/10. The experiment is classed as functional.
The subject of experiment [29] is Mus musculus. The experiment in a line: Antitumor activity against P388 cells at a dose of 80 mg/kg administered intraperitoneally P388 Leukemia model. The experiment is classed as functional. The settings on record: route intraperitoneal. In outline: as §5
The subject of experiment [30] is Mus musculus. In words: Survivors at day 60 when a dose of 2.5 mg/kg to B16 melanoma infected mice; 0/10. The experiment is classed as functional.

On to `Cc1cnc(NCCCN(C)C)c2c3cc(O)ccc3n(C)c12`, for which the Median survival day in the experiment with Mus musculus [1] came to 17.75; in the experiment on Mus musculus [2], 19. The results for the Survivors in the experiment on Mus musculus [3] and with Mus musculus [8] were 1 and 10, respectively. Also, the Weight change in the experiment on Mus musculus [4] is 0.5 g; with Mus musculus [7] it was -1.4 g; in the experiment on Mus musculus [9], -1.9 g. Further, the T/C with Mus musculus [5] was 163%; in the experiment on Mus musculus [6], 167%.

In the case of `CCN(CC)CCCNc1ncc(C)c2c1c1cc(O)ccc1n2C`, the Survivors is listed as 0 in the experiment on Mus musculus [10], 10 with Mus musculus [11], 0 in the experiment on Mus musculus [12] and 0 in the experiment with Mus musculus [18]. Also, the Median survival day came out at 11.8 with Mus musculus [13] and 35.25 in the experiment with Mus musculus [14]. Further, the Tumor volume in the experiment with Mus musculus [15] turned out to be 36%. For the same molecule, the Weight change in the experiment with Mus musculus [16] is given as -5.2 g. In the experiment on Mus musculus [17], this molecule yielded a T/C of 174%.

For `CCN(CC)CCCNc1[nH]cc(C)c2nc3ccc(O)cc3c1-2`, the Survivors in the experiment on Mus musculus [19] is 5; with Mus musculus [21] it was 0; in the experiment with Mus musculus [28] it was 0; with Mus musculus [30], 0. In addition, the Median survival day was found to be 9 in the experiment on Mus musculus [20] and 48 with Mus musculus [23]. The T/C was found to be 33% in the experiment with Mus musculus [22], 136% in the experiment on Mus musculus [24] and 20% with Mus musculus [29]. In addition, the Weight change with Mus musculus [25] is on record as -1.7 g; in the experiment on Mus musculus [26] it was -0.8 g; in the experiment with Mus musculus [27], -0.1 g.
